Assay outcomes from PubChem.
HNF4A DNA FP: change in binding of human HNF4 alpha to DNA. P41235. HNF4a-FITC DNA binding, fluorescence polarization, 1 h. activity change, % at 10 µM. 360,000 tested, 0.3% active. AID 1224865; in the data active = activity change above about 30%, passing the limit was not always enough
CSN deneddyl inh: blocks human CSN-mediated cullin deneddylation. Purified CSN, SCF-Nedd8-OG deneddylation, fluorescence polarization. inhibition, % at 12.5 µM. 360,000 tested, 0.38% active. AID 651999;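 active = pattern-corrected inhibition above about 35%, with an unprinted fluorescence ratio check between 0.5 and 1.5, limit read from the data, passing the limit was not always enough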
Target sequence (Q92905 whole entry, looked up, one chain of several): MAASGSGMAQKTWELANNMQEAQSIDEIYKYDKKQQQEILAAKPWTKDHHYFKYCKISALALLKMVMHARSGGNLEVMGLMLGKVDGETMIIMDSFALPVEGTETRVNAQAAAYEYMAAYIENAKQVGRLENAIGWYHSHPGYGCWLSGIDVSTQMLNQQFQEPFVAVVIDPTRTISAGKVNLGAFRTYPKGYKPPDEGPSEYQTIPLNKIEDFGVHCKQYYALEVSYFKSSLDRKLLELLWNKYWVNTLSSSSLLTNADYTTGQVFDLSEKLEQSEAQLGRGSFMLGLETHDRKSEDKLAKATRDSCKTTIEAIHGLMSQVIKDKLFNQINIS
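Assay system: purified human Csn5 enzyme expressed in HEK293T cells; Input: 0.24 nM Csn5 enzyme, final concentration; Reagent: 10 nM SCFSkp2-Nedd8OG; Compound dosing: 12.5 µM single point; Times: reaction 90 min, room temperature; Technique: fluorescence polarization readout.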
Exocytosis inh: blocks lytic granule exocytosis. AID 651702. inhibition, % at 10 µM. TALL-104 LAMP-1 surface exposure, flow cytometry; cells stimulated with thapsigargin and PMA. 360,000 tested, 0.66% active;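 active = inhibition above about 55%, limit read from the data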
Myeloid diff 2: myeloid differentiation induction | 360,000 tested, 1% active | calls only at 10 µM | ER-HoxA9 myeloid progenitors, lysozyme-GFP differentiation, flow cytometry;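 active = normalized GFP-positive differentiation at or above the plate's own cutoff, the solvent-only control mean plus 3 SD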;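 note: cells exposed to compound for four days before flow analysis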
Myeloid diff CP1: compounds promoting myeloid differentiation; shares compounds with Myeloid diff 2; ER-HoxA9 myeloid progenitors, GFP/Mac1 double-positive flow; calls only; 2,300 tested, 2% active; AID 651706;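 active = share of green or green-and-red cells above 9 and 9% in run 1 or 4 and 3% in run 2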
GFP autofluor: counter-screen for myeloid differentiation promoters: compound fluorescence | shares compounds with Myeloid diff 2 | ER-HoxA9 myeloid progenitors, no estrogen, GFP autofluorescence flow cytometry; vehicle wells 0%, positive control 100% | fluorescence response, % (test concentration not listed) | 2,300 tested, 7.4% active | AID 651707;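 active = over 5% cells positive for green fluorescent reporter, or over 2% positive for both it and APC stain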
Large screens that a line does not name were inactive (follow-up assays come after a bar, where shown). Only some compounds are listed: those with a hit (about 2.2% of all), similar ones and a draw of the others.

O=C(CSc1nnc(NC(=O)c2ccc(F)cc2F)s1)NC1CCCC1	none
Cc1ccccc1NC(=O)COc1coc(CN2CCCc3ccccc32)cc1=O	none
COc1cc2nc(SCc3ccc(F)cc3)n(Cc3cccs3)c(=N)c2cc1OC	none
CC(=NO)c1ccc2c(c1)C(=NO)c1ccccc1-2	none
CCc1c(C)nc(SCC(=O)Nc2ccc(Br)cc2)[nH]c1=O	none
COc1cc(NC(=S)Nc2ccccn2)c(OC)cc1Cl	none | Myeloid diff CP1 inactive | GFP autofluor inactive
C=C(C)[C@@H]1C2=CC(C(=O)OC)=C(C[C@H](C(=C)C)[C@H]3O[C@H]3C3=C[C@H]1OC3=O)O2	none | Myeloid diff CP1 inactive | GFP autofluor inactive
CSc1cccc(NC(=O)COC(=O)C2CCN(S(=O)(=O)c3ccccc3)CC2)c1	none
Cc1cc(C(=O)O)ccc1N/C=C1\CCCC(C)C1=O (centres undefined)	none
Cn1nnnc1Sc1ncnc2scc(-c3ccccc3)c12	none (no result: Myeloid diff 2)
Cc1nc2ccc(S(=O)(=O)NCC(=O)N3CCC(C)CC3)cc2s1	none | Myeloid diff CP1 inactive | GFP autofluor inactive
C/C(=N\NC(=S)NCCc1ccccc1)c1cccs1	none
CCCCNC(=O)COn1nnc2ccc(S(=O)(=O)N3CCOCC3)cc21	none
O=C(O)CCNS(=O)(=O)c1ccc(Oc2ccccc2)cc1	none | Myeloid diff CP1 inactive | GFP autofluor inactive
COc1cccc(CNC(=O)C2CCCN(c3nc4ccccc4o3)C2)c1 (centres undefined)	none | Myeloid diff CP1 inactive | GFP autofluor inactive
CC1CCN(c2ccc(NC(=O)C3CCCN3S(=O)(=O)c3ccc(F)cc3)cc2)CC1 (centres undefined)	none
O=C(c1ccc([N+](=O)[O-])o1)N1CCN(c2nc3ccc(F)cc3s2)CC1	none | Myeloid diff CP1 inactive | GFP autofluor inactive
CCN1C2=C(C(=O)CCC2)C(c2ccc(O)c(Br)c2)C2=C1CCCC2=O	none
Cn1cncc1C#Cc1ccc2cc(C(C)(C)O)oc(=O)c2c1	none
C[C@H](O)[C@@H]1CN2CCc3c([nH]c4ccccc34)[C@@H]2C[C@@H]1N(C)C(=O)Nc1cccc2ccccc12	Exocytosis inh 74.4 | Myeloid diff CP1 inactive | GFP autofluor inactive
O=C(CNC(=O)OCc1ccccc1)NC1CCCCCCC1	Myeloid diff 2 active | Myeloid diff CP1 inactive | GFP autofluor inactive
O=c1c(=Nc2ccccc2O)c(=O)c2ccccc12	Myeloid diff 2 active | Myeloid diff CP1 inactive | GFP autofluor inactive
C[C@H](O)[C@@H]1CN2CCc3c([nH]c4ccccc34)[C@@H]2C[C@@H]1N(C)C(=S)NCCc1ccccc1	Myeloid diff 2 active | Myeloid diff CP1 inactive | GFP autofluor inactive
CCN(CC)c1ccc(C2NC(=O)NC(C)=C2C(=O)Nc2ccccc2)cc1 (centres undefined)	Myeloid diff 2 active | Myeloid diff CP1 inactive | GFP autofluor 7.5
Cc1ccc(NS(=O)(=O)c2cc3c4c(cccc4c2)C(=O)NC3=O)cc1C	Myeloid diff 2 active | Myeloid diff CP1 inactive | GFP autofluor inactive
COc1ccc(/C=C2\Oc3cc(OCC(=O)N4CCC[C@H]4C(=O)O)ccc3C2=O)c(OC)c1	none
O=C(c1cc2c(s1)-c1ccccc1OC2)N1CCCC1	none | Myeloid diff CP1 inactive | GFP autofluor inactive
Cc1ccc(S(=O)(=O)N2CCN(C(=O)COC(=O)Cc3cccc(C(F)(F)F)c3)CC2)c(C)c1	none
O=Cc1cn[nH]c1-c1ccccc1	none
N#C/C(=C\c1ccc(-c2ccc(F)cc2)o1)C(=O)Nc1nc(-c2cccs2)cs1	none
C[C@H]1CN([C@@H](C)CO)C(=O)CCCn2nncc2CO[C@H]1CN(C)C(=O)CCC(F)(F)F	none | Myeloid diff CP1 inactive | GFP autofluor inactive
O=C(CSc1nc2ccc(Cl)cc2[nH]1)c1c[nH]c2ccccc12	none
O=C(CN(C(=O)CCC(=O)Nc1nccs1)c1ccc(F)cc1)NCC1CCCO1 (centres undefined)	none
COCCCNC(=S)NC1CC2CCCC(C1)N2Cc1ccco1 (centres undefined)	none | Myeloid diff CP1 inactive | GFP autofluor inactive
Cn1c(=O)c2nc3ccccc3nc2n(C)c1=O	none
CC1=C(CC(=O)c2ccccc2)C(=O)c2ccccc2C1=O	Myeloid diff 2 active | Myeloid diff CP1 inactive | GFP autofluor 4.2
COC(=O)C1C(=O)c2c([nH]c(C(=O)OCC3CCCO3)c2C)CC1C (centres undefined)	none | Myeloid diff CP1 inactive | GFP autofluor inactive
O=C(CN(C(=O)c1csnn1)c1ccc(F)cc1)NCCc1ccccc1	none
Cc1cc(C)n(-c2nnc3n2N=C(c2c[nH]c4ccccc24)CS3)n1	none | Myeloid diff CP1 inactive | GFP autofluor inactive
CC(C)c1ccc(CNc2ncccn2)cc1	none
Cc1ccc(CNc2nc(NCC3CC3)nc3ccsc23)c(C)c1	Myeloid diff 2 active | Myeloid diff CP1 inactive | GFP autofluor inactive
COc1ccc(-c2nn(-c3ccccc3)cc2/C=N/Nc2ccc(S(N)(=O)=O)cc2[N+](=O)[O-])cc1OC	none | Myeloid diff CP1 inactive | GFP autofluor inactive
COc1ccc(-n2c(=O)c(CCC(=O)N3CCN(c4ccccc4O)CC3)nc3ccccc32)cc1	none | Myeloid diff CP1 inactive | GFP autofluor 6.7
O=C(C1=C(O)C(=O)N(CCCN2CCOCC2)C1c1ccccn1)c1cc2ccccc2o1 (centres undefined)	none | Myeloid diff CP1 inactive | GFP autofluor inactive
C[C@H](CO)N1C[C@H](C)[C@@H](CN(C)C(=O)Oc2ccccc2)OCc2cn(nn2)CCCC1=O	none | Myeloid diff CP1 inactive | GFP autofluor inactive
CC(C)(C)CC(C)(C)NCC(O)COc1c(F)cc(Br)cc1F (centres undefined)	Myeloid diff 2 active | Myeloid diff CP1 inactive | GFP autofluor inactive
COc1ccccc1-n1c(=S)sc2c(=O)n(Cc3ccco3)c(SC)nc21	none | Myeloid diff CP1 inactive | GFP autofluor inactive
Cc1ccc(S(=O)(=O)N/N=C/c2ccc(C#N)cc2)cc1	none
COC(=O)C[C@H]1C[C@@H]2c3cc(NC(=O)CN(C)C)ccc3O[C@@H]2[C@H](CO)O1	none
CC(=O)n1cc(C2C(=O)CCCC2=O)c2ccccc21	none | Myeloid diff CP1 inactive | GFP autofluor inactive
COc1cccc2sc(N3CCN(C(=O)c4ccc([N+](=O)[O-])o4)CC3)nc12	Myeloid diff 2 active | Myeloid diff CP1 inactive | GFP autofluor inactive
Nc1nc(-c2ccc(F)cc2)cc(C(F)(F)F)n1	none | Myeloid diff CP1 inactive | GFP autofluor inactive
O=C(/C=C/c1ccco1)NCC(=O)N/N=C/c1ccc(Cl)cc1	none
CC(C)n1nnnc1C1c2ccccc2C(=O)N1Cc1ccco1 (centres undefined)	Myeloid diff 2 active | Myeloid diff CP1 inactive | GFP autofluor inactive
Cc1coc2cc3oc(=O)ccc3cc12	none
CN(C(=O)COC(=O)c1ccc[nH]c1=O)C1CCCCC1	none | Myeloid diff CP1 inactive | GFP autofluor inactive
